HCT116 PTEN-null: growth suppressors of cells with PTEN tumor suppressor deletion. hit rate 1.2% among 140,000. viability, % at 10 µM. HCT116 PTEN-null viability, CellTiter-Glo, 60 h; hits give low values. AID 827;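 active = viability at or below a set limit, 4 SD under the median of all tested compounds, cut at about 3.7% in these data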;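 note: PTEN knockout HCT116 line with beta catenin targeted HCT116 as companion control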
Lung fibro prol: blocks proliferation of human lung fibroblasts; viability, % at 10 µM; AID 719; hit rate 1.1% among 85,000; LL 47 human lung fibroblast viability, ATP luminescence; hits give low values;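 active = viability at or below 50% in the single dose screen; inactive = viability above 50%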;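 note: compound exposure lasted 72 h before the ATP readout; 100% = median luminescence of untreated cell-only wells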
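Assay system: human lung fibroblast line LL 47, low passage. Input: 1,150 fibroblasts seeded per well. Times: overnight cell rest, 72 h compound treatment at 37 °C. Evaluation: % viability of median cell-only signal. Technique: luminescent ATP detection, CellTiter-Glo. Control set: cell-only wells, no compound.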
HUVEC inhibit: inhibitors of human endothelial cell proliferation; HUVEC proliferation, CellTiter-Glo luminescence, 72 h; hits give low values; hit rate 1.1% among 86,000; viability, % at 10 µM (by protocol);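 active = viability at or below 30%; inactive = viability above 30%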;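 note: 100% = median luminescence of DMSO-only cell control wells on each plate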
bCat KO growth: beta-catenin-lacking colon tumor cell growth suppression; HCT116 beta-catenin knockout viability, CellTiter-Glo, 60 h; hits give low values; viability, % at 10 µM; hit rate 1.5% among 140,000; AID 818;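 active = viability at or under a set limit, the compound median less 4 SD, cut at about 6% in these data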;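 note: 0% = Hyamine 1622 control at 20 µM and 100% = untreated cell control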
H69AR growth 86K: blocks growth of human H69AR lung tumor cells; H69AR lung tumor viability, ATP luminescence, 72 h; hits give low values; viability, % at 10 µM; hit rate 6% among 85,000;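 active = viability at or below 40%; inactive = viability above 40%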;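 note: multidrug resistant small cell line overexpressing MRP-1 efflux transporter; 100% = mean luminescence of untreated control wells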
Starred values were filed as active, the others as inactive; / = no result given. Many of the other results were omitted from the sample, so hits are more common in it than they were.

SMILES | HCT116 PTEN-null | Lung fibro prol | HUVEC inhibit | bCat KO growth | H69AR growth 86K
CCn1cc(C(=O)NCc2ccco2)c(=O)c2cc(S(=O)(=O)N3CCC(C)CC3)ccc21 | 62 | 92 | 44 | 54 | 68
Cn1c(C2CCCN2C(=O)OC(C)(C)C)n[nH]c1=S (configuration not stated) | 107 | 92 | 96 | 88 | 1.8*
Cc1c(NC(=O)Cn2ccc([N+](=O)[O-])n2)c(=O)n(-c2ccccc2)n1C | 102 | / | / | 93 | /
N#CC1=C(N)C(C#N)(C#N)C(c2cccnc2)C2CN(C(=O)OCc3ccccc3)CC=C12 (configuration not stated) | 69 | 72 | 53 | 61 | 11*
COC1(OC)C(/C=C/c2ccc(Cl)cc2)C(C#N)(C#N)C1(OC)OC (configuration not stated) | 3.0* | 52 | 7.0* | 4.2* | -0.4*
O=C(O)c1ccccc1SC1CC(=O)N(C2CCCCC2)C1=O (configuration not stated) | 82 | 98 | 95 | 82 | 36*
CC1=CC(=O)C(C(C)C)=C/C1=N/OC(=O)c1cccc([N+](=O)[O-])c1 | 60 | 87 | 104 | 51 | 33*
O=C(NCc1ccccc1Cl)c1ccc2nc[nH]c2c1 | 108 | / | / | 93 | /
COc1ccc2c3c(cccc13)NN=C2C | / | 26* | 3.0* | / | 26*
Oc1ccc(CNc2ccccc2)c2cccnc12 | 5 | 88 | 71 | 7 | 36*
Cc1ccccc1-n1c(SCC(=O)Nc2ccccc2)nc2nc3c(cc2c1=O)CCCC3 | 68 | / | / | 75 | /
CCNc1ccc(Br)cc(C(=O)/C=C/c2c(Cl)cccc2Cl)c1=O | 1.5* | 63 | 7.9* | 3.5* | 2.0*
C(=N\Nc1ncnc2sc3c(c12)CCC3)/c1ccncc1 | 3.3* | / | / | 10 | /
COC(=O)c1ccc(CSc2nnc(Nc3ccc(C)cc3)s2)o1 | 92 | / | / | 98 | /
COc1ccc(/C=C2\C(=O)N(c3c(Cl)cc(Cl)cc3Cl)N=C2NC(=O)c2cccc([N+](=O)[O-])c2)cc1 | 99 | / | / | 87 | /
Cc1cc(C(=O)N2CCN(c3ccccc3)CC2)c(C)o1 | 81 | 108 | 99 | 99 | 83
O=C(Nc1cccnc1)c1c(O)c2cccc3c2n(c1=O)CC3 | 91 | 100 | 103 | 99 | 15*
Cc1ccc(C(=O)/C=C/c2ccco2)c(O)c1 | 71 | / | / | 85 | /
N#CC(C#N)=C(Nc1ccc(F)cc1)SCc1cccc(F)c1 | 13 | / | / | 15 | /
CCCn1c(=NC(=O)c2ccc3c(c2)OCO3)c(C#N)cc2c(=O)n3cccc(C)c3nc21 | / | 83 | 79 | / | 38*
O=C(NCC1CCCO1)c1onc(CSc2cccc3ccccc23)c1C(=O)O (configuration not stated) | 111 | / | / | 95 | /
CSc1nnc(-c2sc3cc(C(F)(F)F)cnc3c2-c2ccccc2)n1C | 27 | 60 | 65 | 21 | 25*
COc1ccccc1Cn1c(=O)c2ccccc2n2c(Sc3ncnc4sccc34)nnc12 | 5 | 56 | 75 | 9 | 1.4*
CS(=O)(=O)c1nc(-c2cccs2)cc(C(F)(F)F)n1 | 1.3* | 14* | 54 | 3.3* | 1.5*
O=[N+]([O-])c1cc(-c2nc(-c3ccncc3)no2)ccc1Cl | 2.3* | / | / | 2.8* | /
SMILES | HCT116 PTEN-null | Lung fibro prol | HUVEC inhibit | bCat KO growth | H69AR growth 86K
CN1CCN(c2ccc(Cl)cc2NC(=O)c2cccc(S(=O)(=O)N(C)C)c2)CC1 | 75 | 84 | 57 | 69 | 26*
COCCn1nnnc1C(c1cccc(C#N)c1)N1CCCCCC1 (configuration not stated) | 82 | 98 | 97 | 90 | 81
CCN(CC)c1ccc(NC(=O)CC2Oc3ccccc3NC2=O)c(C)c1 (configuration not stated) | 65 | 87 | 78 | 71 | 25*
Cc1ccc2ccc(C(Nc3ccccn3)c3ccccc3)c(O)c2n1 (configuration not stated) | 63 | 75 | 81 | 60 | 28*
CCC(c1nnnn1Cc1ccco1)N(Cc1ccccc1OC)Cc1cc2cc(C)ccc2[nH]c1=O (configuration not stated) | 40 | 86 | 81 | 55 | 79
O=C(C1CCCO1)N1CCN(C(=S)Nc2ccccc2F)CC1 (configuration not stated) | 101 | / | / | 88 | /
COc1ccc(OC)c(C(=O)COC(=O)c2ccc(C)o2)c1 | 96 | 98 | 99 | 89 | 92
O=C(/C=C/c1ccc2c(c1)OCO2)NCCSCc1c(Cl)cccc1Cl | 97 | / | / | 89 | /
CCOc1c(Br)ccc2c1sc1nc[nH]c(=O)c12 | 86 | 99 | 26* | 92 | 79

Bioassay records deposited in PubChem BioAssay by SRMLSC.
